Experimental data as given in ChEMBL document CHEMBL1126824, “Discovery of a novel class of potent HIV-1 protease inhibitors containing the (R)-(hydroxyethyl)urea isostere” (J Med Chem, 1993).

Target: Human immunodeficiency virus type 1 protease (Human immunodeficiency virus 1) (UniProt Q72874)
Assay: Inhibition of HIV-1 Protease
Design: concentration or dose not given beside the values
Conditions: concentration not given here
Method in brief: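 Continuous fluorometric cleavage of 2-(aminobenzoyl)-Thr-Ile-Nle-Phe(p-NO2)-Gln-ArgNH2 (Km = 37 μM); IC50 determined, with MVT-101 (Ac-Thr-Ile-Nle[CH2NH]Nle-Gln-ArgNH2) as positive control.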

Row | inhibition | Compound
1 | < 50% | CNC(=O)N(C)C[C@@H](O)[C@H](Cc1ccccc1)NC(=O)[C@H](CC(N)=O)NC(=O)OCc1ccccc1
2 | < 50% | CCCCNC(=O)N(C)C[C@@H](O)[C@H](Cc1ccccc1)NC(=O)[C@H](CC(N)=O)NC(=O)OCc1ccccc1
3 | < 50% | CCCCNC(=O)N(C)C[C@H](O)[C@H](Cc1ccccc1)NC(=O)[C@H](CC(N)=O)NC(=O)OCc1ccccc1
4 | < 50% | CNC(=O)N(C)C[C@H](O)[C@H](Cc1ccccc1)NC(=O)[C@H](CC(N)=O)NC(=O)OCc1ccccc1

Row | Compound | inhibition
5 | CNC(=O)N(CC(C)C)C[C@H](O)[C@H](Cc1ccccc1)NC(=O)[C@H](CC(N)=O)NC(=O)OCc1ccccc1 | < 50%
6 | CCCCNC(=O)N(CC(C)C)C[C@H](O)[C@H](Cc1ccccc1)NC(=O)[C@H](CC(N)=O)NC(=O)OCc1ccccc1 | < 50%

Target: T1, Human immunodeficiency virus type 1 protease (Human immunodeficiency virus 1, UniProt Q72874)
Assay: Compounds were tested for their concentration to inhibit the HIV-1 Protease
Conditions: not given
Method in brief: (§1)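 Continuous fluorometric HIV-1 protease assay. Substrate 2-(aminobenzoyl)-Thr-Ile-Nle-Phe(p-NO₂)-Gln-ArgNH₂ (Km = 37 μM). MVT-101 (Ac-Thr-Ile-Nle[CH₂NH]Nle-Gln-ArgNH₂) served as positive control. IC₅₀ values were determined from inhibition of substrate cleavage; compounds giving under 50% inhibition at 10 μM were flagged.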

Row | Compound | IC50
7 | CNC(=O)N(CC(C)C)C[C@@H](O)[C@H](Cc1ccccc1)NC(=O)[C@H](CC(N)=O)NC(=O)OCc1ccccc1 | 1500 nM

Target: T1, Human immunodeficiency virus type 1 protease
Assay: Inhibition of HIV-1 Protease.
Conditions: not given
Method in brief: as §1

Row | Compound | IC50
8 | CC(C)CCN(C[C@@H](O)[C@H](Cc1ccccc1)NC(=O)[C@H](CC(N)=O)NC(=O)c1ccc2ccccc2n1)C(=O)NC(C)(C)C | 3 nM
9 | CC(C)CN(C[C@H](O)[C@H](Cc1ccccc1)NC(=O)[C@H](CC(N)=O)NC(=O)OCc1ccccc1)C(=O)NC(C)(C)C | 54000 nM
10 | CCNC(=O)N(CC(C)C)C[C@@H](O)[C@H](Cc1ccccc1)NC(=O)[C@H](CC(N)=O)NC(=O)OCc1ccccc1 | 330 nM
11 | CC(C)(C)NC(=O)N(Cc1ccccc1)C[C@@H](O)[C@H](Cc1ccccc1)NC(=O)[C@H](CC(N)=O)NC(=O)OCc1ccccc1 | 19 nM
12 | C[C@@H](c1ccccc1)N(C[C@@H](O)[C@H](Cc1ccccc1)NC(=O)[C@H](CC(N)=O)NC(=O)OCc1ccccc1)C(=O)NC(C)(C)C | 5100 nM
13 | CCCNC(=O)N(CC(C)C)C[C@@H](O)[C@H](Cc1ccccc1)NC(=O)[C@H](CC(N)=O)NC(=O)OCc1ccccc1 | 518 nM
14 | CC(C)(C)NC(=O)N(CC1CCCCC1)C[C@@H](O)[C@H](Cc1ccccc1)NC(=O)[C@H](CC(N)=O)NC(=O)c1ccc2ccccc2n1 | 5 nM
15 | CCCCNC(=O)N(CC(C)C)C[C@@H](O)[C@H](Cc1ccccc1)NC(=O)[C@H](CC(N)=O)NC(=O)OCc1ccccc1 | 940 nM
16 | CC(C)(C)NC(=O)N(CC1CCCCC1)C[C@@H](O)[C@H](Cc1ccccc1)NC(=O)[C@H](CC(N)=O)NC(=O)OCc1ccccc1 | 29 nM
17 | CC(C)CN(C[C@@H](O)[C@H](Cc1ccccc1)NC(=O)[C@H](CC(N)=O)NC(=O)OCc1ccccc1)C(=O)NC(C)C | 260 nM
18 | CC(C)(C)NC(=O)N(Cc1ccncc1)C[C@@H](O)[C@H](Cc1ccccc1)NC(=O)[C@H](CC(N)=O)NC(=O)c1ccc2ccccc2n1 | 19 nM
19 | CCCC[C@@H](CN[C@@H](CCCC)C(=O)N[C@@H](CCC(N)=O)C(=O)N[C@@H](CCCNC(=N)N)C(N)=O)NC(=O)[C@@H](NC(=O)[C@@H](NC(C)=O)[C@@H](C)O)[C@@H](C)CC | 1900 nM
20 | CC(C)CN(C[C@@H](O)[C@H](Cc1ccccc1)NC(=O)[C@H](CC(N)=O)NC(=O)OCc1ccccc1)C(=O)NC(C)(C)C | 35 nM
21 | CC(C)(C)NC(=O)N(Cc1ccncc1)C[C@@H](O)[C@H](Cc1ccccc1)NC(=O)[C@H](CC(N)=O)NC(=O)OCc1ccccc1 | 105 nM
22 | C[C@H](c1ccccc1)N(C[C@@H](O)[C@H](Cc1ccccc1)NC(=O)[C@H](CC(N)=O)NC(=O)OCc1ccccc1)C(=O)NC(C)(C)C | 6500 nM
23 | CC(C)CN(C[C@@H](O)[C@H](Cc1ccccc1)NC(=O)[C@H](CC(N)=O)NC(=O)c1ccc2ccccc2n1)C(=O)NC(C)(C)C [TELINAVIR] | 6 nM
24 | CC(C)CN(C[C@H](O)[C@H](Cc1ccccc1)NC(=O)[C@H](CC(N)=O)NC(=O)c1ccc2ccccc2n1)C(=O)NC(C)(C)C | 10000 nM
25 | CCCCNC(=O)N(CC(C)C)C[C@@H](O)[C@H](Cc1ccccc1)NC(=O)[C@H](CC(N)=O)NC(=O)c1ccc2ccccc2n1 | 126 nM
26 | CC(C)CCN(C[C@@H](O)[C@H](Cc1ccccc1)NC(=O)[C@H](CC(N)=O)NC(=O)OCc1ccccc1)C(=O)NC(C)(C)C | 13 nM
27 | CC(C)(C)NC(=O)N(Cc1ccccc1)C[C@@H](O)[C@H](Cc1ccccc1)NC(=O)[C@H](CC(N)=O)NC(=O)c1ccc2ccccc2n1 | 3 nM

Test system: CEM (Homo sapiens)
Assay: Toxic dose required for 50% in uninfected cells
Conditions: not given

Row | Compound | TD50
28 | CC(C)CCN(C[C@@H](O)[C@H](Cc1ccccc1)NC(=O)[C@H](CC(N)=O)NC(=O)c1ccc2ccccc2n1)C(=O)NC(C)(C)C | 50 µM
29 | CC(C)(C)NC(=O)N(Cc1ccncc1)C[C@@H](O)[C@H](Cc1ccccc1)NC(=O)[C@H](CC(N)=O)NC(=O)c1ccc2ccccc2n1 | 300 µM
30 | CC(C)CN(C[C@@H](O)[C@H](Cc1ccccc1)NC(=O)[C@H](CC(N)=O)NC(=O)c1ccc2ccccc2n1)C(=O)NC(C)(C)C [TELINAVIR] | 50 µM
31 | CC(C)(C)NC(=O)N(Cc1ccccc1)C[C@@H](O)[C@H](Cc1ccccc1)NC(=O)[C@H](CC(N)=O)NC(=O)c1ccc2ccccc2n1 | 700 µM
